Compound activity: PubChem BioAssay, Johns Hopkins Ion Channel Center
TRPC4 block – TRPC4 (mouse) channel inhibition; B-score at 10 µM; HEK293 TRPC4beta/mu-opioid, DAMGO-evoked Fluo4 calcium flux; hits give low values; AID 2247; Q9QUQ5; actives 0.39% (n = 300,000);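 active = B-score over 3 SD under the library average, no early fluorescence shift, positive overall ratio signal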
Target sequence (Q9QUQ5 whole entry, looked up): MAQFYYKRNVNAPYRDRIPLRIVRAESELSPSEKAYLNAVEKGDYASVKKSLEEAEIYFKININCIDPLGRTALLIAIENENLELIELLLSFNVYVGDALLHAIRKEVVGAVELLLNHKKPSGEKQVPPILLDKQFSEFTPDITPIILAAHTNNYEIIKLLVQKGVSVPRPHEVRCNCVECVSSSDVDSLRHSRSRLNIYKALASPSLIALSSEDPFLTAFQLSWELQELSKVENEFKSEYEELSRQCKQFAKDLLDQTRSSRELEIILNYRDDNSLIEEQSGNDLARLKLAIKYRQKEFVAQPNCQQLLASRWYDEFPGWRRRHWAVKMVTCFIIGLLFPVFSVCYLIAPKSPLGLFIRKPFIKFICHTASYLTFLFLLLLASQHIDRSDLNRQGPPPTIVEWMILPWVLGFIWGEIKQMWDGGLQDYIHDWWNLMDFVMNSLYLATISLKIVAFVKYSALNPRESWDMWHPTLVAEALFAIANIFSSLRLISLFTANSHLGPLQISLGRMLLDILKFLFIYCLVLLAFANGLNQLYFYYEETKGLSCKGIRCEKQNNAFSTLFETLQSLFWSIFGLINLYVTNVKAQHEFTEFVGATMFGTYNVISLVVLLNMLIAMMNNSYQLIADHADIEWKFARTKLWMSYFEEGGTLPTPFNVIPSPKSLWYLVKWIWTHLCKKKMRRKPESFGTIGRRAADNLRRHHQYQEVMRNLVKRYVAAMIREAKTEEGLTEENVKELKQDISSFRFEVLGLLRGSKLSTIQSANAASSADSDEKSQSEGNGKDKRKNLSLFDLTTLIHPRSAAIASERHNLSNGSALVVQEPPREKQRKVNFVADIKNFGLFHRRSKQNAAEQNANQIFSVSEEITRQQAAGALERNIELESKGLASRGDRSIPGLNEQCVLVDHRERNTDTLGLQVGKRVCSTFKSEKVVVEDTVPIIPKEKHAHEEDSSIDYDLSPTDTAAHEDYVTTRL
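Material: HEK293 cells with stable TRPC4beta plus mu-opioid receptor expression / Probe or stimulus: DAMGO in two steps, submaximal then maximal / Compound: single concentration per test compound / Technique: kinetic Fluo4 fluorescence imaging of calcium influx / Read-out: per-well B score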
TRPC4 PAM – TRPC4 (mouse) allosteric potentiation. HEK293 TRPC4beta/mu-opioid, DAMGO EC20, Fluo-4 Ca2+ flux; hits give high values. B-score at 10 µM. actives 0.42% (n = 310,000). AID 2227;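 active = B-score of calcium response area above 5 SD of library B-scores, with initial fluorescence ratio within 5 SD of library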;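 note: B-score of integrated fluorescence ratio over time as area under calcium response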
TRPC4 agonist – activators of mouse TRPC4 channel; HEK293 TRPC4beta/mu-opioid, Fluo4 calcium fluorescence; hits give high values; B-score at 10 µM; actives 0.49% (n = 310,000); AID 2237;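 active = B-score above 5 SD of library B-scores, and initial fluorescence ratio not above library mean plus 5 SD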;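 note: positive B-score marks a calcium rise read as TRPC4 activation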
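Technique: kinetic Fluo4 calcium fluorescence; Test system: TRPC4beta and mu-opioid receptor HEK293 stable cells; Measure: B-scored integrated calcium fluorescence ratio; Benchmarks: low control buffer alone, high control maximal DAMGO; Schedule: 45 min room-temperature Fluo4 loading, 110 s read.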
TRPC6 inhibitor – inhibitors of mouse TRPC6 channel; HEK293-TRPC6, membrane potential dye, ACh-evoked depolarization; hits give low values; actives 1.1% (n = 310,000); B-score at 10 µM; Q61143;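 active = B-score under library mean minus 3 SD, initial fluorescence not abnormally high, positive integrated signal ratio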;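 note: B-score derived from integrated fluorescence ratio over the kinetic read; more negative B-score means stronger inhibition of depolarization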
TRPC6 act – activates the mouse TRPC6 cation channel; Q61143; HEK293-TRPC6 membrane potential dye fluorescence; hits give high values; B-score at 10 µM; actives 0.13% (n = 310,000); AID 2550;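 active = B-score of the integrated fluorescence ratio above library mean plus 3 SD, and starting fluorescence ratio within library mean plus 5 SD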;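 note: higher score means more depolarization so channel activation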
HEK293 MPD ctr – parental HEK293 nonspecific activity of TRPC6 modulators | membrane potential signal change, % at 10 µM | AID 488924 | actives 51% (n = 2,400) | membrane potential dye fluorescence | shares compounds with TRPC6 inhibitor;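 active = membrane potential signal moves up or down beyond 5 SD from buffer-only wells, on both duplicate plates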
HEK293 MPD ctr 2 – parental HEK293 nonspecific activity of TRPC6 modulators, second screen. shares compounds with TRPC6 inhibitor. membrane potential dye fluorescence; after compound, maximal acetylcholine stimulation. inhibition, % at 10 µM. actives 14% (n = 2,400);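 active = membrane potential signal drops by more than 5 SD from the mean control signal, in both duplicate plates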;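 note: plate controls were acetylcholine ECmax control wells for no effect and buffer only wells for full effect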
TRPC4/MOR mod – mouse TRPC4 off-target activity of TRPC6 modulators; shares compounds with TRPC6 inhibitor; HEK293 TRPC4/mu-opioid, membrane potential fluorescence; percent change from control (negative = decrease, positive = increase), % at 10 µM; actives 69% (n = 2,400); AID 488927;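 active = membrane potential signal moved up or down beyond 5 SD of buffer control wells, in both duplicate plates, actives on both sides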;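 note: plate controls were assay buffer wells for no effect and DAMGO maximal-effect wells for full effect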
TRPC4 ctr inh 2 – mouse TRPC4 off-target activity of TRPC6 modulators, second screen; shares compounds with TRPC6 inhibitor; HEK293 TRPC4/mu-opioid, membrane potential dye fluorescence; stimulated with maximal-effect DAMGO; inhibition, % at 10 µM; actives 55% (n = 2,400); AID 488928;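 active = drop in membrane potential signal beyond 5 SD of the control wells in both duplicate plates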;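 note: TRPC4 counter screen for TRPC6 hits run under conditions tuned for TRPC6 not TRPC4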
TRPC6 inh conf – mouse TRPC6 inhibitor confirmation; shares compounds with TRPC6 inhibitor; HEK293-TRPC6, membrane potential dye, ACh-evoked depolarization; inhibition, % at 10 µM; actives 43% (n = 3,300);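 active = fluorescence ratio falls more than 5 SD below the full-stimulation control mean, in both duplicate runs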;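 note: integrated fluorescence ratio of peak minus minimum over baseline after agonist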
TRPC6 act confirm – confirmation of mouse TRPC6 activators. actives 11% (n = 2,800). shares compounds with TRPC6 inhibitor. AID 488961. activation, % at 10 µM. HEK293-TRPC6 membrane potential dye fluorescence, FDSS;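 active = ratio signal rise beyond 5 SD above unstimulated control wells' mean, seen in both duplicate runs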;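 note: plate controls were buffer EC0 wells for no effect and acetylcholine ECmax response for full effect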
Numbers without * were called inactive; i = inactive; · = not tested or not shown. An excerpt weighted towards active compounds, which were near 2.3% of everything screened.

SMILES | TRPC4 block | TRPC4 PAM | TRPC4 agonist | TRPC6 inhibitor | TRPC6 act | HEK293 MPD ctr | HEK293 MPD ctr 2 | TRPC4/MOR mod | TRPC4 ctr inh 2 | TRPC6 inh conf | TRPC6 act confirm
CCOC(=O)N1CCC(N2Cc3cccc(C(=O)NCc4ccc5c(c4)OCO5)c3C2=O)CC1 | i | i | i | i | i | · | · | · | · | · | ·
CC1CCCC(C)N1/N=C/c1ccc(N(C)C)cc1 (stereo unspecified) | i | i | i | i | i | · | · | · | · | · | ·
COc1cc(CCC(=O)Nc2nccs2)cc(OC)c1OC | i | i | i | i | i | · | · | · | · | · | ·
CC1CCN(C2=C(NS(=O)(=O)c3ccc(Cl)cc3)C(=O)c3ccccc3C2=O)CC1 | i | i | i | -6.5* | i | i | i | -10%* | 52%* | i | i
Cc1cc(C)c(S(=O)(=O)N2CCOC2CNC(=O)C(=O)NCCN(C)C)c(C)c1 (stereo unspecified) | i | i | i | i | i | · | · | · | · | · | ·
O=C(Nc1ccc(N2CCCCC2)c(Cl)c1)c1ncn[nH]1 | i | i | i | i | i | · | · | · | · | · | ·
COc1cccc(C2SCC(=O)N2c2ccc(C)cc2)c1OC (stereo unspecified) | i | i | i | -5.6* | i | i | i | 8.0%* | i | 66%* | i
CCOC(=O)c1cnc2ccccc2c1NCCO | i | i | i | -5.6* | i | -108%* | i | -14%* | 40%* | 49%* | i
CCOC(=O)c1c(NC(=O)COC(=O)CCOc2ccc(OCC)cc2)sc(C(=O)N(C)C)c1C | i | 61* | i | i | 13* | 279%* | i | 165%* | 72%* | i | 124%*
COc1cccc(OCc2cc(C(=O)NCCN3CCCCC3CO)no2)c1 (stereo unspecified) | i | i | i | i | i | · | · | · | · | · | ·
O=C1CN(C(=O)/C=C/c2ccc(Br)cc2)CCN1 | i | i | i | i | i | · | · | · | · | · | ·
O=C(Cc1ccc([N+](=O)[O-])cc1)c1c(O)cc(O)cc1O | i | i | i | -5.5* | i | -62%* | i | -19%* | 52%* | 52%* | i
Oc1ccc(Nc2ccnc3cc(Cl)ccc23)cc1 | i | i | i | i | i | · | · | · | · | · | ·
COc1ccc(Cl)c2sc(N(CCN(C)C)C(=O)c3ccc4c(c3)OCCO4)nc12 | i | 46* | i | -9.6* | i | -122%* | 90%* | -40%* | 90%* | 72%* | i
Cc1ccc(S(=O)(=O)N2CCN(C(=O)c3cccs3)CC2)cc1C | i | i | i | i | 18* | i | i | 16%* | i | · | 148%*
O=C(COc1ccc(F)cc1Br)N1CCN(c2ncccn2)CC1 | i | i | i | i | i | · | · | · | · | · | ·
